Results taken from the M2OR odorant receptor database.

target: T1, UniProt Q8VFG6; details: stereoisomer not certain
T1 sequence (whole entry): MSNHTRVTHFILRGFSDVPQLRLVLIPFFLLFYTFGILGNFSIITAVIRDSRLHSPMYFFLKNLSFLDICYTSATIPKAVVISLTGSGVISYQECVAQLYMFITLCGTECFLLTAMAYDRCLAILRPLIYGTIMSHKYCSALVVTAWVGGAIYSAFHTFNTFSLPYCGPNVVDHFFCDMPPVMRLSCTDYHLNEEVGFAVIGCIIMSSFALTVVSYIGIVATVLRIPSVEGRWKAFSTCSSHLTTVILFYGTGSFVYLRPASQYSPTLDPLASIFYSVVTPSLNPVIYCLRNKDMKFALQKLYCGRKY
Method in brief: (§1)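 Transient luciferase assays in mammalian cell lines were common, though methods varied by source. The values come from published papers and their supplementary material, with extra details from the original authors when needed. Responsive refers to a measured signal the original authors judged statistically different from baseline, and non-responsive (inactive) to the remainder.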
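Note: active if original authors judged signal statistically different from baseline.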

Odorant receptor agonist call, inactive:
CCCCCOC(=O)CCCCC
CCC(=O)C(=O)CC
CCCCCCCCCC(=O)[O-].[H+]
CCCCCCC(=O)[O-].[H+]
C=CCOC(=O)CCCCCC
CCCCCCCCCCO
O=C(c1ccccc1)c1ccccc1
CCCCOC=O
CC(=O)OCC=C(C)C
CC12CCC(CC1=O)C2(C)C (stereo not drawn)
CCCCCO
CCCCCCCCS
CCCCCC=O
CCC(C(=O)O)c1ccccc1 (stereo not drawn)
CCOC(=O)C(C)C
O=c1ccc2ccccc2o1
CCCCCC1=C(C)CCC1=O
CCCCOC(=O)C(C)OC(=O)CCC (stereo not drawn)
CCCCCCOC(C)=O

target: T2, UniProt Q8VFM8; details: stereoisomer not certain
T2 sequence (whole entry): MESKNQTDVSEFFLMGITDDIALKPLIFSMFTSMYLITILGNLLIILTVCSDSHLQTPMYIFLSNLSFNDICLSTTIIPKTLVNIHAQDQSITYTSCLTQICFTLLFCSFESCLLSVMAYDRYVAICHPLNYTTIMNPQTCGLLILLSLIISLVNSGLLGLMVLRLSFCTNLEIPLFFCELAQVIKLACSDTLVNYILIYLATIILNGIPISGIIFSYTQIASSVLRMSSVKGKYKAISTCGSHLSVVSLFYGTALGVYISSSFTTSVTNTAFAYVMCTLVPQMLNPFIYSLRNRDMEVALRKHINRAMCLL
Method in brief: as §1

Odorant receptor agonist call, inactive:
CCCCCOC(=O)CCCCC
C=C(C)C1CCC2(C)OC2C1 (stereo not drawn)
CCCCCCCCOC=O
CCC(=O)C(=O)CC
CCOC(=O)CC(C)C
CCCCCCCCCC(=O)[O-].[H+]
C=CCOC(=O)CCCCCC
CCCCCCCCCCO
OCCCCCCCCCO
O=C(c1ccccc1)c1ccccc1
CCCCOC=O
CC(=O)C1(C)CC2=C(CCCC2(C)C)CC1C (stereo not drawn)
CC(=O)OCC=C(C)C
CC12CCC(CC1=O)C2(C)C (stereo not drawn)
CCCCCC(C=O)=Cc1ccccc1
COC(OC)c1ccccc1
CCCCCCCCS
CCC=CCCCCC=O
CCN(CC)CC
C=C1C2CCC(C2)C1(C)C (stereo not drawn)
CCCCCC=O
O=C(OCc1ccccc1)c1ccccc1O
CCOC(=O)C(C)C
CCC=CCCC=CC=O
C=CC(=C)CCC=C(C)CCC=C(C)C
CCCO
CCCCCC1=C(C)CCC1=O
CCCCCCOC(C)=O
Cc1ccc2c(c1)OCC(=O)CO2
